Experimental data reported in ChEMBL document CHEMBL2434947, “Probing structural requirements of positive allosteric modulators of the M4 muscarinic receptor” (J Med Chem, 2013).
Active and inactive are the calls of the source. The rule behind the calls is not given here.

How the values were obtained:
[1] = target: T1, Muscarinic acetylcholine receptor M4 (Homo sapiens, UniProt P08173); experiment: Positive allosteric modulation of human muscarinic M4 receptor expressed in CHO Flp-In cells assessed as stimulation of acetylcholine-induced ERK1/2 phosphorylation incubated under green light condition by fluorescence assay; type: cell-based
T1 sequence (P08173 whole entry): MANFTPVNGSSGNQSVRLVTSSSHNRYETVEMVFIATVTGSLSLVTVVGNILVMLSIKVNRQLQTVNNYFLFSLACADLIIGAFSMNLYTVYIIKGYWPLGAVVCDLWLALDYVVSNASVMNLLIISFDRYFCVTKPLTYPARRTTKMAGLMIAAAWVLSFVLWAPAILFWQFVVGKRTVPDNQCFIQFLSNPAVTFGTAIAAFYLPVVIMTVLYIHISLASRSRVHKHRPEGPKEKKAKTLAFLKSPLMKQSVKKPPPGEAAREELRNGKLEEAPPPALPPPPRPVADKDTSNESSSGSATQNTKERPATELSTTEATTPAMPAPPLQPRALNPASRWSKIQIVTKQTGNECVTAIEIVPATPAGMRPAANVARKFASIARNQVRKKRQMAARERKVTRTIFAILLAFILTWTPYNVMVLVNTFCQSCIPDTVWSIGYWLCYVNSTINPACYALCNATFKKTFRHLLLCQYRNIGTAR
Method in brief: (§1)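 Intact FlpIn-CHO cells stably expressing human M4 mAChR; ERK1/2 phosphorylation read-out. A time course first set the incubation time of peak phosphorylation, and concentration-response curves were run at that time. Modulator was titrated against ACh. pKB (allosteric site affinity), τB and composite cooperativity αβ came from an operational model of allosterism. Mean ± SEM from at least three experiments in duplicate.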

[2] = target: T2, Muscarinic acetylcholine receptor M4 (Homo sapiens) (UniProt P08173); experiment: Binding affinity to human muscarinic M4 receptor expressed in CHO Flp-In cells; type: cell-based; method in brief: as §1
T2 sequence (whole entry): T1 sequence (P08173 whole entry)

[3] = target: T2, Muscarinic acetylcholine receptor M4 (Homo sapiens); experiment: Positive allosteric modulation of human muscarinic M4 receptor expressed in CHO Flp-In cells assessed as stimulation of acetylcholine-induced ERK1/2 phosphorylation incubated under green light condition by fluorescence assay relative to control; type: cell-based
Method in brief: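 ERK1/2 phosphorylation in intact FlpIn-CHO cells stably expressing human M4 mAChR. Modulator was titrated at a fixed EC20 concentration of ACh to give empirical EC50 and Emax (EM′). The incubation time was taken from prior time-course assays of peak phosphorylation. Mean ± SEM from at least three experiments performed in duplicate.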

[4] = target: T2, Muscarinic acetylcholine receptor M4 (Homo sapiens); experiment: Displacement of [3H]NMS from human muscarinic M4 receptor expressed in CHO Flp-In cells after 4 hrs by scintillation counting analysis; type: cell-based
[5] = target: T2, Muscarinic acetylcholine receptor M4 (Homo sapiens); experiment: Positive allosteric modulation of human muscarinic M4 receptor expressed in CHO Flp-In cells assessed as stimulation of acetylcholine-induced ERK1/2 phosphorylation incubated under green light condition by fluorescence assay

Structure (SMILES)	EC50 ([1]; read-out: EC50) [nM]	Kb [2] [nM]	pKb [2]	Emax [3]	Activity [3]	also measured
COc1ccc(CNC(=O)c2sc3nc(C)cc(C)c3c2N)cc1F	100	2580	5.59	95%		Activity [4]: inactive
COc1cc(CNC(=O)c2sc3nc(C)cc(C)c3c2N)cc(OC)c1.Cl				inactive		EC50 [1]: Not Active; Activity [5]: inactive; KB [2]: inactive
COc1ccc(CNC(=O)c2sc3nc(C)cc(C)c3c2N)cc1				85%		Activity [4]: inactive
Cc1cc(C)c(C#N)c(SCC(=O)NCc2ccccc2F)n1					inactive	
COc1ccccc1CNC(=O)CSc1nc(C)cc(C)c1C#N					inactive	
Cc1cc(C)c(C#N)c(SCC(=O)NCc2cc(F)ccc2F)n1					inactive	
COc1cc(CNC(=O)CSc2nc(C)cc(C)c2C#N)cc(OC)c1					inactive	
Cc1cc(C)c(C#N)c(SCC(=O)NCc2cccc(F)c2)n1					inactive	
COc1ccc(CNC(=O)c2sc3nc(C)cc(C)c3c2N)cc1OC.Cl				inactive		EC50 [1]: Not Active; Activity [5]: inactive; KB [2]: inactive
Cc1cc(C)c(C#N)c(SCC(=O)NCc2cc(F)c(F)cc2F)n1					inactive	
COc1ccc(CNC(=O)CSc2nc(C)cc(C)c2C#N)c(F)c1F					inactive	
Cc1cc(C)c2c(N)c(C(=O)NCc3ccc(F)cc3)sc2n1	220	2520	5.6	98%		Activity [4]: inactive
COc1cccc(CNC(=O)c2sc3nc(C)cc(C)c3c2N)c1	560	11400	4.95	92%		
COc1cc(CNC(=O)c2sc3nc(C)cc(C)c3c2N)cc(OC)c1OC.Cl				inactive		EC50 [1]: Not Active; Activity [5]: inactive; KB [2]: inactive
COc1ccccc1CNC(=O)c1sc2nc(C)cc(C)c2c1N.Cl				inactive		EC50 [1]: Not Active; Activity [5]: inactive; KB [2]: inactive
COc1ccc(CNC(=O)CSc2nc(C)cc(C)c2C#N)cc1					inactive	
COc1cccc(CNC(=O)CSc2nc(C)cc(C)c2C#N)c1					inactive	

More lines, main results first:

EC50 ([1]; read-out: EC50) [nM]	Kb [2] [nM]	pKb [2]	Emax [3]	Activity [3]	Structure (SMILES)	also measured
130	1690	5.77	85%		Cc1cc(C)c2c(N)c(C(=O)NCc3cc(F)ccc3F)sc2n1	
130	1170	5.93	92%		Cc1cc(C)c2c(N)c(C(=O)NCc3ccccc3F)sc2n1	
110	1720	5.76	91%		Cc1cc(C)c2c(N)c(C(=O)NCc3cccc(F)c3F)sc2n1	Activity [4]: inactive
			inactive		COc1cc(F)c(CNC(=O)c2sc3nc(C)cc(C)c3c2N)cc1F.Cl	EC50 [1]: Not Active; Activity [5]: inactive; KB [2]: inactive
240	1880	5.73	89%		COc1ccc(CNC(=O)c2sc3nc(C)cc(C)c3c2N)c(F)c1F	Activity [4]: inactive
140	1290	5.89	85%		Cc1cc(C)c2c(N)c(C(=O)NCc3cc(F)cc(F)c3F)sc2n1	
580	2320	5.63	83%		Cc1cc(C)c2c(N)c(C(=O)NCc3cc(F)c(F)cc3F)sc2n1	
350	1820	5.74	56%		COc1ccc(CNC(=O)c2sc3nc(C)cc(C)c3c2N)c(F)c1	
310	6240	5.21	98%		Cc1cc(C)c2c(N)c(C(=O)NCc3cccc(F)c3)sc2n1	Activity [4]: inactive
